# Assay results: ChEMBL document CHEMBL1156941, “Discovery of small molecule isozyme non-specific inhibitors of mammalian acetyl-CoA carboxylase 1 and 2” (Bioorg Med Chem Lett, 2010)
# pIC50: −log10 of the molar value.
# Tests used:
# Acetyl-CoA carboxylase 1 = Acetyl-CoA carboxylase 1 (Rattus norvegicus, UniProt P11497); test: Inhibition of rat liver ACC1 after 7 mins by liquid scintillation counter
# Acetyl-CoA carboxylase 2 = Acetyl-CoA carboxylase 2 (Homo sapiens, UniProt O00763); test: Inhibition of human recombinant ACC2 expressed in CHO cells after 1 hr by fluorescence reader; format: cell-based
# Chain of Acetyl-CoA carboxylase 2 (O00763 whole entry): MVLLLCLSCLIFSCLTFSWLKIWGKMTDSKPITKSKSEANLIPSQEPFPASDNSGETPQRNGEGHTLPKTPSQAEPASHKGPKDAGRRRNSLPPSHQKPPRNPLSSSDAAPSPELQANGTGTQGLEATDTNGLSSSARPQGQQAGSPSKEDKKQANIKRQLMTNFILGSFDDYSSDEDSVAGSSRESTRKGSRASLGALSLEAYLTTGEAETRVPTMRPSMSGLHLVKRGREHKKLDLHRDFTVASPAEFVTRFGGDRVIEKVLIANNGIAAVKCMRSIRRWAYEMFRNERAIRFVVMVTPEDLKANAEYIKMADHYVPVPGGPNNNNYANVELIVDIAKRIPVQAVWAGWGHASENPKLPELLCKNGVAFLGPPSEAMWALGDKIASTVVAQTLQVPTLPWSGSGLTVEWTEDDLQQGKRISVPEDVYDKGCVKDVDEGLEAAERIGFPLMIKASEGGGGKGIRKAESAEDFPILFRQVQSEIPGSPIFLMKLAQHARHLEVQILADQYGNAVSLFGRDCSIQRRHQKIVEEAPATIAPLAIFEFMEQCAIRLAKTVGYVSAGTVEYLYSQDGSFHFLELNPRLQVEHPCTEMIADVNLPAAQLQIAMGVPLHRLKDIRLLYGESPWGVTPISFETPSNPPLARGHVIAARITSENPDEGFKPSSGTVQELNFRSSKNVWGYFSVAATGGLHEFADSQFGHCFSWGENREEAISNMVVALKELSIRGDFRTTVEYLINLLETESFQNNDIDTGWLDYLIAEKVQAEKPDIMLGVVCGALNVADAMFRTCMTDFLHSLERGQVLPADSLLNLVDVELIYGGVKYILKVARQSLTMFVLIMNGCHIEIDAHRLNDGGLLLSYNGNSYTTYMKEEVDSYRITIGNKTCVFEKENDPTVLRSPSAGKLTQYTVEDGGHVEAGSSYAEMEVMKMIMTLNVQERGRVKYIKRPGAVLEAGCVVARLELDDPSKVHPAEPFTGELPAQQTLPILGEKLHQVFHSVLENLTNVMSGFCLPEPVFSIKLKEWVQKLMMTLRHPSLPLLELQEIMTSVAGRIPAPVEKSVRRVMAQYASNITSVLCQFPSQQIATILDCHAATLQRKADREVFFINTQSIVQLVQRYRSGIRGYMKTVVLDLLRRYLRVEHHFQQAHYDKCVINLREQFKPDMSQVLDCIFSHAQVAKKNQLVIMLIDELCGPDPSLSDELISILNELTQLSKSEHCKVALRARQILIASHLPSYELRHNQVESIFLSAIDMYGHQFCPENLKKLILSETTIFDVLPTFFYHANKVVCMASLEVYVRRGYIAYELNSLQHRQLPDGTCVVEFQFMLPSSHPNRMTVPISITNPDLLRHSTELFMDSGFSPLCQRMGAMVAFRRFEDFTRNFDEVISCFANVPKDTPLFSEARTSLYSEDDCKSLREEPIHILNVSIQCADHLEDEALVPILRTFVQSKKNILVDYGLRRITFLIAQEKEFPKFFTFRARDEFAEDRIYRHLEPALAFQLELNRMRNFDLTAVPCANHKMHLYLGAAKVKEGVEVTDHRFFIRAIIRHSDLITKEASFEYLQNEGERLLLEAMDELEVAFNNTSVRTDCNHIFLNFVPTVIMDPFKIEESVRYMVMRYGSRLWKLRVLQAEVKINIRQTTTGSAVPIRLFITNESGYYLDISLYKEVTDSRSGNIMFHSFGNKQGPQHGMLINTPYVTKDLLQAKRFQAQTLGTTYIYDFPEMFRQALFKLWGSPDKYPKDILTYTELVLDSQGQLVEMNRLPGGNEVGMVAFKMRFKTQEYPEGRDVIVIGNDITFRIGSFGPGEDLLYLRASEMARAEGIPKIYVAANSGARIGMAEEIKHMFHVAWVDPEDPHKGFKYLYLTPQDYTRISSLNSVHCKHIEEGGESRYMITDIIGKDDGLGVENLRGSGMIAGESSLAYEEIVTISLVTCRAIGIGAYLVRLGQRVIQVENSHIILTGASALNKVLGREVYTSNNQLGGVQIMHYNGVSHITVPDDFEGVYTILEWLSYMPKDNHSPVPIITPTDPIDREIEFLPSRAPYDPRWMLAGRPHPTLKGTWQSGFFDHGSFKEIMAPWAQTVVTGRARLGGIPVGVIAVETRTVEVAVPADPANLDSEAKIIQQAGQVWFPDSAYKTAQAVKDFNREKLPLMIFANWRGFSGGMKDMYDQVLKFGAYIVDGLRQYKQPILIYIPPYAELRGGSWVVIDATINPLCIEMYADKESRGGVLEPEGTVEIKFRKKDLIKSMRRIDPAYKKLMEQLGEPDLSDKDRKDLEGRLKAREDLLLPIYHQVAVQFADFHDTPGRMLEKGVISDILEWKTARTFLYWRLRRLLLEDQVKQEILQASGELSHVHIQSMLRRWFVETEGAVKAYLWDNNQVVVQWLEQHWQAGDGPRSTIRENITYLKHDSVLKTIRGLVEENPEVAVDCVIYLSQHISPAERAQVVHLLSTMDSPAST
# In short: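 Purified recombinant human ACC2, from conditioned medium captured on avidin resin and eluted with biotin, then dialyzed. Compounds in DMSO, final DMSO 1%. Run 1 h at room temperature. ADP measured by Transcreener fluorescence polarization after a further 1 h.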
# [1] = Clearance in rat at 1 mg/kg, iv; format: ADME, organism-based; design: dose 1 mg/kg, route intravenous; details: in vivo
# In short: (§1)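 Rat pharmacokinetics. Intravenous dose 1 mg/kg, giving CL in mL/min/kg and Vdss in L/kg. Oral dose 5 mg/kg, giving Cmax in ng/mL, %F and t1/2 in h.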
# [2] = Volume of distribution at steady state in rat at 1 mg/kg, iv; format: ADME, organism-based; design: dose 1 mg/kg, route intravenous; details: in vivo, read-out: Vdss; in short: as §1
# [3] = Cmax in rat at 5 mg/kg, po; format: ADME, organism-based; design: dose 5 mg/kg, route oral; details: in vivo; in short: as §1
# [4] = Oral bioavailability in rat at 5 mg/kg; format: ADME, organism-based; details: in vivo; in short: as §1
# [5] = Half life in rat at 5 mg/kg, po; format: ADME, organism-based; design: dose 5 mg/kg, route oral; details: in vivo; in short: as §1
# [6] = Oral bioavailability in rat at 3 mg/kg administered with methylcellulose; format: ADME, organism-based; details: in vivo
# [7] = Volume of distribution at steady state in rat at 1 mg/kg, iv administered with methylcellulose; format: ADME, organism-based; design: dose 1 mg/kg, route intravenous; details: in vivo, read-out: Vdss
# [8] = Clearance in Beagle dog at 1 mg/kg, iv administered with 40% PEG400 and 60% glycerol; format: ADME, organism-based, Canis lupus familiaris; design: dose 1 mg/kg, route intravenous; details: in vivo
# [9] = Oral bioavailability in rat at 3 mg/kg administered with lipid emulsion; format: ADME, organism-based; details: in vivo
# [10] = Oral bioavailability in rat at 3 mg/kg administered with spray-dried dispersion; format: ADME, organism-based; details: in vivo
# [11] = Half life in rat at 1 mg/kg, iv administered with methylcellulose; format: ADME, organism-based; design: dose 1 mg/kg, route intravenous; details: in vivo
# [12] = Volume of distribution at steady state in Beagle dog at 1 mg/kg, iv administered with 40% PEG400 and 60% glycerol; format: ADME, organism-based, Canis lupus familiaris; design: dose 1 mg/kg, route intravenous; details: in vivo, read-out: Vdss
# [13] = Clearance in rat at 1 mg/kg, iv administered with methylcellulose; format: ADME, organism-based; design: dose 1 mg/kg, route intravenous; details: in vivo
# [14] = Half life in Beagle dog at 1 mg/kg, iv administered with 40% PEG400 and 60% glycerol; format: ADME, organism-based, Canis lupus familiaris; design: dose 1 mg/kg, route intravenous; details: in vivo
SMILES,pIC50 (Acetyl-CoA carboxylase 1),pIC50 (Acetyl-CoA carboxylase 2),also measured
COc1cccc2c1C(=O)CC1(CCN(C(=O)c3ccc4[nH]c(-c5ccccn5)nc4c3)CC1)O2,7.59,7.92,
Cc1cc(C)c2c(c1)C(=O)CC1(CCN(C(=O)c3cccc4cn[nH]c34)CC1)O2,,< 6.00,
COc1cccc2c1C(=O)CC1(CCN(C(=O)c3ccc4nn[nH]c4c3)CC1)O2,5.53,6.30,
Cc1ccc2cc(CC3CCN(C(=O)c4cccc5cn[nH]c45)CC3)ccc2n1,5.47,,clearance [1]: 44.3 mL/min/kg; Vd [2]: 2.4 L/kg; Cmax [3]: 617 ng/mL; bioavailability [4]: 45%; half-life [5]: 1.7 h
Cc1ncc(-c2ccc3c(c2)C(=O)CC2(CCN(C(=O)c4cc(C)c5[nH]ncc5c4)CC2)O3)o1,7.77,7.41,
Cc1noc(C)c1-c1ccc2c(c1)C(=O)CC1(CCN(C(=O)c3cc(C)c4[nH]ncc4c3)CC1)O2,7.89,8.19,
Cn1cc(-c2cc3c(cn2)OC2(CCN(C(=O)c4ccc5nc(-c6ccn(C)n6)[nH]c5c4)CC2)CC3=O)cn1,6.01,,
Cc1cc(C(=O)N2CCC3(CC2)CC(=O)c2cc(-c4cnn(C)c4)ncc2O3)cc2cn[nH]c12,7.61,,
Cc1cc2c(cc1C)C(=O)CC1(CCN(C(=O)c3cccc4cn[nH]c34)CC1)O2,,6.40,
Cc1cc(C(=O)N2CCC3(CC2)CC(=O)c2c(ccnc2OCC(C)C)O3)cc2cn[nH]c12,7.64,7.01,
Cc1n[nH]c2c(C)cc(C(=O)N3CCC4(CC3)CC(=O)c3c(ccnc3OC(C)C)O4)cc12,7.92,7.70,bioavailability [6]: 32%; Vd [7]: 3.3 L/kg; clearance [8]: 3.6 mL/min/kg; bioavailability [9]: 8%; bioavailability [10]: 52%; half-life [11]: 1.4 h; Vd [12]: 1.6 L/kg; clearance [13]: 31 mL/min/kg; half-life [14]: 6.1 h
Cc1cc(C(=O)N2CCC3(CC2)CC(=O)c2cc(-c4cc[nH]n4)ccc2O3)cc2cn[nH]c12,7.74,8.35,
COc1cccc2c1C(=O)CC1(CCN(C(=O)c3cc(C)c4[nH]c(C(N)=O)cc4c3)CC1)O2,7.19,7.80,
COc1cccc2c1C(=O)CC1(CCN(C(=O)c3ccc4nc(-c5ccccc5)[nH]c4c3)CC1)O2,7.80,7.80,
COc1cccc2c1C(=O)CC1(CCN(C(=O)c3ccc4[nH]c(C(N)=O)nc4c3)CC1)O2,7.46,7.80,
Cc1ccc2cc(CC3CCN(C(=O)c4ccnc5ccccc45)CC3)ccc2n1,5.05,,
Cc1cc2c(cc1C)C(=O)CC1(CCN(C(=O)c3cc(C)c4[nH]ncc4c3)CC1)O2,7.66,7.32,
Cc1ccc2c(n1)C(=O)CC1(CCN(C(=O)c3cc(C)c4[nH]ncc4c3)CC1)O2,6.44,,
Cc1n[nH]c2ccc(C(=O)N3CCC4(CC3)CC(=O)c3ncccc3O4)cc12,6.12,6.19,
COc1cccc2c1C(=O)CC1(CCN(C(=O)c3ccc4c(C)n[nH]c4c3)CC1)O2,6.66,6.79,
COc1cccc2c1C(=O)CC1(CCN(C(=O)c3cc(C)c4[nH]nc(C)c4c3)CC1)O2,7.38,7.96,
Cc1cc(C(=O)N2CCC3(CC2)CC(=O)c2cc(-c4cnn(C)c4)ccc2O3)cc2cn[nH]c12,8.12,,
COc1cccc2c1C(=O)CC1(CCN(C(=O)c3ccc4nc(-c5ccncc5)[nH]c4c3)CC1)O2,7.22,7.29,
Cc1cc(C(=O)N2CCC3(CC2)CC(=O)c2ncccc2O3)cc2cn[nH]c12,6.81,,
COc1cccc2c1C(=O)CC1(CCN(C(=O)c3ccc4nc(-c5ccn(C)n5)[nH]c4c3)CC1)O2,7.72,,
Cc1cc(C(=O)N2CCC3(CC2)CC(=O)c2cc(-c4cn[nH]c4)ccc2O3)cc2cn[nH]c12,8.13,,
O=C1CC2(CCN(C(=O)c3cccc4cn[nH]c34)CC2)Oc2ccc(Cl)cc21,,5.67,
COc1cccc2c1C(=O)CC1(CCN(C(=O)c3cc(C)c4nc[nH]c4c3)CC1)O2,6.76,6.90,

# The next lines start with results.
pIC50 (Acetyl-CoA carboxylase 1),pIC50 (Acetyl-CoA carboxylase 2),SMILES,also measured
6.18,< 6.00,COc1cccc2c1C(=O)CC1(CCN(C(=O)c3ccc4[nH]c(C)nc4c3)CC1)O2,
7.51,8.21,Cc1cc(C(=O)N2CCC3(CC2)CC(=O)c2cc(-c4ccn(C)n4)ccc2O3)cc2cn[nH]c12,
7.74,8.12,Cc1cc(-c2ccc3c(c2)C(=O)CC2(CCN(C(=O)c4cc(C)c5[nH]ncc5c4)CC2)O3)n[nH]1,
,< 6.00,COc1cccc2c1C(=O)CC1(CCN(C(=O)c3cccc4cn[nH]c34)CC1)O2,
5.87,,Cc1cc(C(=O)N2CCC3(CC2)CC(=O)c2nc(N)ccc2O3)cc2cn[nH]c12,
7.52,8.35,Cc1cc(C(=O)N2CCC3(CC2)CC(=O)c2c(ccnc2OC(C)C)O3)cc2cn[nH]c12,
5.90,,Cc1ccc2cc(CC3CCN(C(=O)c4cccc(-c5cn[nH]c5)c4)CC3)ccc2n1,
5.52,,Cc1ccc2cc(CC3CCN(C(=O)c4cccc(-c5cc[nH]n5)c4)CC3)ccc2n1,clearance [1]: 34.1 mL/min/kg; Vd [2]: 2.8 L/kg; Cmax [3]: 91.5 ng/mL; bioavailability [4]: 7%; half-life [5]: 1.8 h
7.37,7.96,CNC(=O)c1cc2cc(C(=O)N3CCC4(CC3)CC(=O)c3c(OC)cccc3O4)ccc2[nH]1,
7.07,,COc1nccc2c1C(=O)CC1(CCN(C(=O)c3cc(C)c4[nH]ncc4c3)CC1)O2,
7.47,7.32,COc1nc(C)cc2c1C(=O)CC1(CCN(C(=O)c3cc(C)c4[nH]ncc4c3)CC1)O2,
7.72,7.52,Cc1nc(-c2ccc3c(c2)C(=O)CC2(CCN(C(=O)c4cc(C)c5[nH]ncc5c4)CC2)O3)co1,
7.21,,CCOc1nccc2c1C(=O)CC1(CCN(C(=O)c3cc(C)c4[nH]ncc4c3)CC1)O2,
6.67,6.95,COc1cccc2c1C(=O)CC1(CCN(C(=O)c3ccc4nc[nH]c4c3)CC1)O2,
6.98,8.19,COc1cccc2c1C(=O)CC1(CCN(C(=O)c3cc(C)c4[nH]ncc4c3)CC1)O2,
6.74,,COc1cc2c(cn1)OC1(CCN(C(=O)c3cc(C)c4[nH]ncc4c3)CC1)CC2=O,
6.99,6.82,CCc1cc(C(=O)N2CCC3(CC2)CC(=O)c2c(OC)cccc2O3)cc2cn[nH]c12,
7.59,7.72,COc1cccc2c1C(=O)CC1(CCN(C(=O)c3ccc4nc(-c5cccnc5)[nH]c4c3)CC1)O2,
7.00,,COc1cccc2c1C(=O)CC1(CCN(C(=O)c3ccc4nc(-c5ccnnc5)[nH]c4c3)CC1)O2,
6.60,6.44,Cc1n[nH]c2c(C)cc(C(=O)N3CCC4(CC3)CC(=O)c3ncccc3O4)cc12,
